In PMC6828636 (European Journal of Drug Metabolism and Pharmacokinetics, 2019):
Where two headings read alike, the source gives them in different places.

Columns and labels:
Format in all cases: in vitro ADME
OCT1 = target: T1, OCT1 (Homo sapiens, UniProt O15245); assay: Cellular uptake in OCT1-transfected HEK cells; conditions: not affected by decynium-22
T1 sequence (O15245 1-554): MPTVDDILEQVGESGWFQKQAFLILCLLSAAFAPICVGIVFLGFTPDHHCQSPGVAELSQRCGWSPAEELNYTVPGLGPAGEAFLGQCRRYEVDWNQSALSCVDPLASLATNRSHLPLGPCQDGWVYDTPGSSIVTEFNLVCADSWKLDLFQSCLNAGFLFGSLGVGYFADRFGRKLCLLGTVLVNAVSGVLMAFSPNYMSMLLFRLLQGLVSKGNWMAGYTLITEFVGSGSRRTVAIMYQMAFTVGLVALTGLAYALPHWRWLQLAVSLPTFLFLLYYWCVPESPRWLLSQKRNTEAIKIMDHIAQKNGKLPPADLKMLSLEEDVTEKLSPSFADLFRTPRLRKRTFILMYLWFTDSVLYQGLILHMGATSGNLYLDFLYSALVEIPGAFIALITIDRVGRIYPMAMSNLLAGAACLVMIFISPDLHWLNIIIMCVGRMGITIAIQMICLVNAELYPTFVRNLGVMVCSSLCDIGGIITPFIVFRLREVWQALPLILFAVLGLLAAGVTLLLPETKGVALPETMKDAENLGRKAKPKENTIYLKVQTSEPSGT
How it was run: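 Cellular uptake of test compound was measured in HEK cells transfected to overexpress OATP1B1, OATP1B3 or OCT1. Vector-control cells were run in parallel. Standard inhibitors and probe substrates were included; decynium-22 served as OCT1 inhibitor, rifamycin as OATP inhibitor.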

CYP2C9 = CYP2C9 (Homo sapiens, UniProt P11712); assay: CYP2C9 inhibition in human liver microsomes
CYP2C9, sequence (P11712 whole entry, canonical isoform): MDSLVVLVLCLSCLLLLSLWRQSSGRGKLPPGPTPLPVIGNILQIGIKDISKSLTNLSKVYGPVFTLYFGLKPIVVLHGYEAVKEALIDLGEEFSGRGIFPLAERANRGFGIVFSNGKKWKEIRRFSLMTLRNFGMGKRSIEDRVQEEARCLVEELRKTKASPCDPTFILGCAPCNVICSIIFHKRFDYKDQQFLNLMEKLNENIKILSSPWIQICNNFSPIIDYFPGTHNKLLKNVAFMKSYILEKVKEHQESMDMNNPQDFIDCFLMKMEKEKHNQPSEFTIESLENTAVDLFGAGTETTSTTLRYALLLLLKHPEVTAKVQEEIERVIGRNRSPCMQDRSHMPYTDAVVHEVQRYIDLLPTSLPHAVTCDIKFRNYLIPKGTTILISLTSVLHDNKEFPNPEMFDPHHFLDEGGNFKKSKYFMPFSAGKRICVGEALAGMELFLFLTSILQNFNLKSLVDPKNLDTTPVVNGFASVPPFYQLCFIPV
How it was run: (§1)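 Pooled human liver microsomes were incubated with standard CYP-selective substrates, with and without test compound at 0.03–100 μM. Standard selective inhibitors for each isoform ran in parallel as positive controls. Read-out was IC50. For CYP3A4 only, time-dependent inhibition was also tested after 30 min preincubation, using midazolam and testosterone as substrates.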

CYP3A4 [1] = assay: CYP3A4 induction in primary-cultured human hepatocytes; conditions: for induction of CYP3A4 enzymatic activity: three donors, 3 days dosing, 0.005–10 mg/l
CYP3A4 [2] = target: CYP3A4 (Homo sapiens, UniProt P08684); assay: CYP3A4 inhibition in human liver microsomes
CYP3A4 (Homo sapiens, UniProt P08684), sequence (P08684 whole entry): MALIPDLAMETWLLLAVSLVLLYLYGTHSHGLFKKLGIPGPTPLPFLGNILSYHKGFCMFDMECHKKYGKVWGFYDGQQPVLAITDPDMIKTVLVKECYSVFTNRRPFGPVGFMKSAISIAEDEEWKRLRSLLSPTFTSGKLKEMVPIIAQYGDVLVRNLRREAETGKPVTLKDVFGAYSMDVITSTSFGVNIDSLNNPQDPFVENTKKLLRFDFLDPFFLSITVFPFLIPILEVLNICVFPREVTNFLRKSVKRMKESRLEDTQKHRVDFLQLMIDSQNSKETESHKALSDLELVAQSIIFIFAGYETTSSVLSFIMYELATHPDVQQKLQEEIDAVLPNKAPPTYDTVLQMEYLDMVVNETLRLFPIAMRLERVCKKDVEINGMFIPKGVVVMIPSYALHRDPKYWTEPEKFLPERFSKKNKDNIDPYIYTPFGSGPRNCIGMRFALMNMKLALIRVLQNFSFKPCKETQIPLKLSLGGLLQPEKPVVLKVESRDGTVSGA
How it was run: as §1

CYP2B6 = target: T2, CYP2B6 (Homo sapiens, UniProt P20813); assay: biochemical
T2 sequence (P20813 1-491): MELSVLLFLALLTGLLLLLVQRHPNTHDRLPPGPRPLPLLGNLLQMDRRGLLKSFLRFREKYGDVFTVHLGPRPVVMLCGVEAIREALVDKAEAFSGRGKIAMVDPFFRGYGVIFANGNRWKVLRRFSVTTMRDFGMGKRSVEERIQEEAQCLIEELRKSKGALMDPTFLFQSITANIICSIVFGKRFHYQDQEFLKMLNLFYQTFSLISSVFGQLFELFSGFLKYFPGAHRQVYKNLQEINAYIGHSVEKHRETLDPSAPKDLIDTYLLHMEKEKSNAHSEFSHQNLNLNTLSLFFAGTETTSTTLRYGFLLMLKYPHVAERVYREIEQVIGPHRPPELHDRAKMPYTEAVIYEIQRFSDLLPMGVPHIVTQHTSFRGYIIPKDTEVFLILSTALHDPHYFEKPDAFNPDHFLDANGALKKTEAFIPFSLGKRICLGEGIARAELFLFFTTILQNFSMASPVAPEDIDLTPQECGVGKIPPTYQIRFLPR

OAT3 = OAT3 (Homo sapiens, UniProt Q8TCC7); assay: OAT3 uptake inhibition in transfected HEK cells
OAT3, sequence (Q8TCC7 whole entry): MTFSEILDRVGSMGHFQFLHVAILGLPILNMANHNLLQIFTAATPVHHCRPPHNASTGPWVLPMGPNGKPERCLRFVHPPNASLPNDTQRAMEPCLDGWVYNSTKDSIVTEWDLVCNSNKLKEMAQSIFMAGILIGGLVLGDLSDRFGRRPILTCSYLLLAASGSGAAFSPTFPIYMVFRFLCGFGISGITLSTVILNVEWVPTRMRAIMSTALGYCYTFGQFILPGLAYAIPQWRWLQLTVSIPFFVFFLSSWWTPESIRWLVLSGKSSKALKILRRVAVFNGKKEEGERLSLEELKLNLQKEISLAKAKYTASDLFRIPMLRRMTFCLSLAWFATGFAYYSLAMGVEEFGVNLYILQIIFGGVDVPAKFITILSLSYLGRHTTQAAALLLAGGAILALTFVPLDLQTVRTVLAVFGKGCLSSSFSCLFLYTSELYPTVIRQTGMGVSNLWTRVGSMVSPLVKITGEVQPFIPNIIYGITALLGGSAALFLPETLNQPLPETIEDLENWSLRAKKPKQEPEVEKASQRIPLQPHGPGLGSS
How it was run: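 HEK cells overexpressing NTCP, OAT1, OAT3, OATP2B1, OCT1 or OCT2 were incubated with probe substrate. Pairs were estrone 3-sulfate/cyclosporin A (NTCP), PAH/probenecid (OAT1), furosemide/probenecid (OAT3), estrone 3-sulfate/glibenclamide (OATP2B1), 3H-MPP+/decynium 22 (OCT1) and 3H-MPP+/imipramine (OCT2). IC50 was determined with and without test compound, at ≤50 µM for the parent and ≤10 µM for the metabolite.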

BSEP = BSEP (Homo sapiens, UniProt O95342); assay: BSEP inhibition in sandwich-cultured human hepatocytes
How it was run: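 Sandwich-cultured human hepatocytes were used. Probe substrate was taurocholic acid, with cyclosporin as reference inhibitor. Probe transport was measured without and with test compound to derive IC50. Protein was added to the medium for one tested compound, permitting a higher test concentration.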

MRP2 = MRP2 (Homo sapiens, UniProt Q92887); assay: MRP2 inhibition in transfected HEK cells
MRP2, sequence (Q92887 whole entry): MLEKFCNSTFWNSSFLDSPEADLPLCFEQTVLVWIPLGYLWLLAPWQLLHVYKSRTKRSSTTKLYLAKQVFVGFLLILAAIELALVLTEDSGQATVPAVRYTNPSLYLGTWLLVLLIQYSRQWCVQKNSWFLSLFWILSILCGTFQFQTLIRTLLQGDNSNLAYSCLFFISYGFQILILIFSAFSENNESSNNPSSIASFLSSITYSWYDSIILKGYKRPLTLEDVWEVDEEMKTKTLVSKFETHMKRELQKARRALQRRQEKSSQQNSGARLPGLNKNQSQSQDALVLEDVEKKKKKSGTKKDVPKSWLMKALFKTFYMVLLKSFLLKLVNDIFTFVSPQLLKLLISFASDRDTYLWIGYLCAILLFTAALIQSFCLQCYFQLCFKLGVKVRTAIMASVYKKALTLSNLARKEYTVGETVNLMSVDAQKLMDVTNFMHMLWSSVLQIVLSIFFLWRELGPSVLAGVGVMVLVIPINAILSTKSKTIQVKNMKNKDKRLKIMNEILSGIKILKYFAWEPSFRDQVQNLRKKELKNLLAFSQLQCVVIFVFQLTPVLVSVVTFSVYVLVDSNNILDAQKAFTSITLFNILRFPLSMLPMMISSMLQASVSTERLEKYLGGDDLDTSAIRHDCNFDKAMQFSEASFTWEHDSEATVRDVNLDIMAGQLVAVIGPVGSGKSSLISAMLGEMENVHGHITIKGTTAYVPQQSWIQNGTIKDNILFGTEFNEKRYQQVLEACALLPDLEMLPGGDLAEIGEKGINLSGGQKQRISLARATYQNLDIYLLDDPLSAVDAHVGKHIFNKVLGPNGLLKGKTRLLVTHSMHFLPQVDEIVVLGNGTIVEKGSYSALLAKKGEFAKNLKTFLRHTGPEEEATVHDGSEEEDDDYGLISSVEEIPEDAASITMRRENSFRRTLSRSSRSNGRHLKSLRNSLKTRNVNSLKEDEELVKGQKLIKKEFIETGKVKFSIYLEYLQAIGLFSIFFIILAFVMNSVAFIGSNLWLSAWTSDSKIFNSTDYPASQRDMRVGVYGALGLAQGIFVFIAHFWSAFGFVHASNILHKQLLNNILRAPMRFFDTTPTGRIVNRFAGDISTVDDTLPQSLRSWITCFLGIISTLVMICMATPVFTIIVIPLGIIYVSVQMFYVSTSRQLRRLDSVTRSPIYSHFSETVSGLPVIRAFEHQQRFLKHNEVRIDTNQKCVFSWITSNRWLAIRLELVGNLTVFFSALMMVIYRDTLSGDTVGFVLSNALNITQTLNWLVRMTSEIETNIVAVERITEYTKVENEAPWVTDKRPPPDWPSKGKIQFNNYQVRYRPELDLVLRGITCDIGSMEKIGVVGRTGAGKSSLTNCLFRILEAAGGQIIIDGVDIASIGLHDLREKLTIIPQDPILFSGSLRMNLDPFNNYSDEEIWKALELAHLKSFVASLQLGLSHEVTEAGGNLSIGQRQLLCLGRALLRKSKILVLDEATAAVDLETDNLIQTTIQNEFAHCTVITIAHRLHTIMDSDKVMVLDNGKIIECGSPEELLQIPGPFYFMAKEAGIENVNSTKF
How it was run: (§2)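 HEK cells were transfected with MRP2, MATE1 or MATE2-K. Pairs were CDCF/benzbromarone (MRP2), metformin/cimetidine (MATE1) and metformin/pyrimethamine (MATE2-K). Probe transport was assessed with and without test compound, and IC50 was determined.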

CYP2C19 = CYP2C19 (Homo sapiens, UniProt P33261); assay: CYP2C19 inhibition in human liver microsomes
CYP2C19, sequence (P33261 whole entry): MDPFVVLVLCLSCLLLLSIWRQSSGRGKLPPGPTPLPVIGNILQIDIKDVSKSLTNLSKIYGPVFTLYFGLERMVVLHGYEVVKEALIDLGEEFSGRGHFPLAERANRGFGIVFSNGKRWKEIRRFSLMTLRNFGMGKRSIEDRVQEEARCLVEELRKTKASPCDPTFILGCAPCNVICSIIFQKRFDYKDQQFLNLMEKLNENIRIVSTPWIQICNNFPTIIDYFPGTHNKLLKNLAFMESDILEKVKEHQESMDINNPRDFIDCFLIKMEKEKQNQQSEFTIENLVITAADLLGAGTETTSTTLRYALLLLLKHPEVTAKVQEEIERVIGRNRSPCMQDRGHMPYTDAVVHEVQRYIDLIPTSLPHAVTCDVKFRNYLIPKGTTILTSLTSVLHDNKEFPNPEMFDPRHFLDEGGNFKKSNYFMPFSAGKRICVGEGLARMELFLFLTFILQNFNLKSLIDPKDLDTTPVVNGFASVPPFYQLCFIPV
How it was run: as §1

CYP2E1 = CYP2E1 (Homo sapiens, UniProt P05181); assay: CYP2E1 inhibition in human liver microsomes
CYP2E1, sequence (P05181 whole entry): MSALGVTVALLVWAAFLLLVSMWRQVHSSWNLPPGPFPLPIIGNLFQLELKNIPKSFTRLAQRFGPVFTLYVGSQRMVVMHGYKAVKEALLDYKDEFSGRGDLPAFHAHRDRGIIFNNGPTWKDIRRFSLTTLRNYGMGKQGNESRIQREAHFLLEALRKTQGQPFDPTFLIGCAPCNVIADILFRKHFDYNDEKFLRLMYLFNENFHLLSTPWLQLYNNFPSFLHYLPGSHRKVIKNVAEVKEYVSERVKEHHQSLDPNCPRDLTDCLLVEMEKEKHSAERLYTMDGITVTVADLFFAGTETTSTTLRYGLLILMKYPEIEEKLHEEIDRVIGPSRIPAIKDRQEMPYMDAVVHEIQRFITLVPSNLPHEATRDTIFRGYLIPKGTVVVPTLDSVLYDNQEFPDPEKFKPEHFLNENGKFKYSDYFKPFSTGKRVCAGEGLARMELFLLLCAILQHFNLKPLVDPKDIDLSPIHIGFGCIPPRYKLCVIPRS
How it was run: as §1

MATE2-K = MATE2-K (Homo sapiens, UniProt Q86VL8); assay: MATE2-K inhibition in transfected HEK cells
How it was run: as §2

CYP2C8 = target: T3, CYP2C8 (Homo sapiens, UniProt P10632); assay: CYP2C8 inhibition in human liver microsomes
T3 sequence (P10632 1-490): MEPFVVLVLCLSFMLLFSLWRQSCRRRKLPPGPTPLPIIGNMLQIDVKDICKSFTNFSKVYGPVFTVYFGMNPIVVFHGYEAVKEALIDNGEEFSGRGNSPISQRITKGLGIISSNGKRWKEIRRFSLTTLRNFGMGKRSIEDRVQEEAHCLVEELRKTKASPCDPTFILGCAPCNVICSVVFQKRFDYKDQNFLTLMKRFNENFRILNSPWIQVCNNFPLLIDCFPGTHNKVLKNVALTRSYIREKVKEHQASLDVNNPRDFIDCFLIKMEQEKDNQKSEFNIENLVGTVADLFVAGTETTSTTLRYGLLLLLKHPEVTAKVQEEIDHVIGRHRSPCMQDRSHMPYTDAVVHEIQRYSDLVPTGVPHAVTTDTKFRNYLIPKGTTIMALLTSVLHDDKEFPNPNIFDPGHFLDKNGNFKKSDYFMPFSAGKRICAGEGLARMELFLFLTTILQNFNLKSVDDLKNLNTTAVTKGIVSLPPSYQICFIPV
How it was run: as §1

MATE1 = MATE1 (Homo sapiens, UniProt Q96FL8); assay: MATE1 inhibition in transfected HEK cells
MATE1, sequence (Q96FL8 whole entry): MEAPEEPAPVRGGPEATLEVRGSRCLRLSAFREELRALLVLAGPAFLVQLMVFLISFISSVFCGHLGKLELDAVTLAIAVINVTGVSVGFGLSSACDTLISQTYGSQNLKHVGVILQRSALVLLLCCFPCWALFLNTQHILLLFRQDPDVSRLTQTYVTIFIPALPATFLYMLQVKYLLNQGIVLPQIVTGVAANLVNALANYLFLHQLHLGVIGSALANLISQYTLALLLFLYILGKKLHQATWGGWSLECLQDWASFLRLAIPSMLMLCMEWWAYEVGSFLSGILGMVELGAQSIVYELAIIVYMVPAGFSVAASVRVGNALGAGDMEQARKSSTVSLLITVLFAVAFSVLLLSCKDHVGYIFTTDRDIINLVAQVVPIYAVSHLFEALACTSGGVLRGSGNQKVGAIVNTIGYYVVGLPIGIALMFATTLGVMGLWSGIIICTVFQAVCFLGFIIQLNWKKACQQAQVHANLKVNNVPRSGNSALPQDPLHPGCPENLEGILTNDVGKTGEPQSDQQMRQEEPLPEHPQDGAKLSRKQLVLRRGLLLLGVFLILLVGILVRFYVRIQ
How it was run: as §2

[3] = read-out: IC50, CYP3A4 (with pre-incubation), human liver microsomes, substrate midazolam, 30 min pre-incubation
[4] = read-out: IC50, CYP3A4 (with pre-incubation), human liver microsomes, substrate testosterone, 30 min pre-incubation

CC(O)c1cc(C(=O)N[C@@H](C)Cn2ccc(-c3ccc(C#N)c(Cl)c3)n2)[nH]n1 (some centres unmarked) [Darolutamide, darolutamide]
uptake in OCT1-transfected HEK cells (OCT1): no uptake | IC50 (CYP2C9): 30.3 µM | CYP3A4 induction as % of rifampicin response (CYP3A4 [1]): 28% | induction of CYP3A4 enzymatic activity (CYP3A4 [1]): ≤ 5.3 fold | IC50 (CYP3A4 [2]): > 100 µM | IC50 (CYP3A4 [2]; [3]): > 100 µM | IC50 (CYP3A4 [2]; [4]): > 100 µM | IC50 (CYP2B6): > 100 µM | IC50 (OAT3): 4.5 µM | IC50 (BSEP): > 60 µM | IC50 (MRP2): > 50 µM | IC50 (CYP2C19): 64.1 µM | IC50 (CYP2E1): > 100 µM | IC50 (MATE2-K): 9.5 µM | IC50 (CYP2C8): > 100 µM | IC50 (MATE1): 32.3 µM

CC(=O)c1cc(C(=O)N[C@@H](C)Cn2ccc(-c3ccc(C#N)c(Cl)c3)n2)[nH]n1 [Keto-darolutamide, keto-darolutamide]
uptake in OCT1-transfected HEK cells (OCT1): no uptake | IC50 (CYP2C9; read-out: IC50, CYP2C9, human liver microsomes, substrate diclofenac): 9.6 µM | induction of CYP3A4 enzymatic activity (CYP3A4 [1]): ≤ 5.4 fold | IC50 (CYP3A4 [2]; [3]): > 50 µM | IC50 (CYP3A4 [2]; [4]): > 50 µM | IC50 (CYP3A4 [2]; read-out: IC50, CYP3A4, human liver microsomes, substrate midazolam): > 50 µM | IC50 (CYP3A4 [2]; read-out: IC50, CYP3A4, human liver microsomes, substrate testosterone): > 50 µM | IC50 (CYP2B6; read-out: IC50, CYP2B6, human liver microsomes, substrate bupropion): 54.2 µM | IC50 (OAT3; read-out: IC50, OAT3, HEK cells, substrate furosemide, reference probenecid): > 2 µM | IC50 (BSEP; read-out: IC50, BSEP, sandwich-cultured human hepatocytes, taurocholic acid/cyclosporin, higher test concentration possible because of addition of protein to the assay media): > 300 µM | IC50 (MRP2; read-out: IC50, MRP2, HEK cells, substrate CDCF, reference benzbromarone): > 10 µM | IC50 (CYP2C19; read-out: IC50, CYP2C19, human liver microsomes, substrate S-mephenytoin): 39.5 µM | IC50 (CYP2E1; read-out: IC50, CYP2E1, human liver microsomes, substrate chlorzoxazone): > 100 µM | IC50 (MATE2-K; read-out: IC50, MATE2 K, HEK cells, substrate metformin, reference pyrimethamine): 3 µM | IC50 (CYP2C8; read-out: IC50, CYP2C8, human liver microsomes, substrate paclitaxel): 48.6 µM | IC50 (MATE1; read-out: IC50, MATE1, HEK cells, substrate metformin, reference cimetidine): > 10 µM
